Tests used:
[1] = metabolites excreted through the biliary route; cited from earlier work
[2] = Population pharmacokinetic model; format: in vivo, human
Outline: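 Whole blood sampled 0–12 h post-dose and assayed by chemiluminescent microparticle immunoassay. Compartment models with first-order absorption; between-subject variability exponential, log-normal; categorical covariates as fractional change. Precision from 1000 bootstrap replicates (median, 95% percentile).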

- magnitude of BSV on CL/F ([2]; after inclusion of covariates): 37%
- magnitude of BSV on V/F ([2]; after inclusion of covariates): 76.7%
- Individual base model estimated apparent clearance CL/F, mean ([2]; extensive metabolizers (CEMCYP3A5)): 45.0 L/h
- Individual base model estimated apparent clearance CL/F, mean ([2]; intermediate metabolizers (CIMCYP3A5)): 29.5 L/h
- Individual base model estimated apparent clearance CL/F, mean ([2]; poor metabolizers (CPMCYP3A5)): 19.8 L/h
- magnitude of BSV on CL/F ([2]; before inclusion of covariates): 46.6%
- magnitude of BSV on V/F ([2]; before inclusion of covariates): 83.2%
- increase in CL/F compared to cPMCYP3A5 ([2]; cEMCYP3A5): ~2 fold
- Typical value of CL/F ([2]; cEMCYP3A5, final model): 44.3 L.hr^1
- increase in CL/F compared to cPMCYP3A5 ([2]; cIMCYP3A5): ~1.5 fold
- Typical value of CL/F ([2]; cIMCYP3A5, final model): 28.6 L.hr^1
- Typical value of CL/F ([2]; cPMCYP3A5, final model): 19.7 L.hr^1
- BSV CL/F - η1, between-subject variability, estimate ([2]; final model): 37.0 CV%
- BSV CLp/F - η3, between-subject variability, estimate ([2]; final model): 48.6 CV%
- BSV V/F - η2, between-subject variability, estimate ([2]; final model): 76.7 CV%
- BSV ka - η4, between-subject variability, estimate ([2]; final model): 69.4 CV%
- Lag time - θlag, estimate ([2]; final model): 0.828 h
- Residual variability, proportional error - ε1, estimate ([2]; final model): 9.00
- ka - θka, absorption rate, estimate ([2]; final model): 4.21 h⁻¹
- Vd/F ([2]; human, whole blood, oral): 234 L
- clearance ([2]; human, whole blood, oral, 2.5 mg): 328 mL/min
- clearance ([2]; human, whole blood, oral, 3.9 mg): 477 mL/min
- clearance ([2]; human, whole blood, oral, 5.7 mg): 738 mL/min
- BSV V/F - η2, bootstrap median ([2]; nonparametric bootstrap n=1000): 76.0 CV%
- BSV ka - η4, bootstrap median ([2]; nonparametric bootstrap n=1000): 68.6 CV%
- Lag time - θlag, bootstrap median ([2]; nonparametric bootstrap n=1000): 0.830 h
- Residual variability, proportional error - ε1, bootstrap median ([2]; nonparametric bootstrap n=1000): 8.90
- V/F - θV/F, bootstrap median ([2]; nonparametric bootstrap n=1000): 231 L
- Vp/F - θVp/F, bootstrap median ([2]; nonparametric bootstrap n=1000): 404 L
- ka - θka, bootstrap median ([2]; nonparametric bootstrap n=1000): 4.14 h⁻¹
- CL/F - θCL/F, bootstrap median ([2]; nonparametric bootstrap n=1000, poor metabolizers): 19.6 L/h
Structure (SMILES): C=CC[C@@H]1/C=C(\C)C[C@H](C)C[C@H](OC)[C@H]2O[C@@](O)(C(=O)C(=O)N3CCCC[C@H]3C(=O)O[C@H](/C(C)=C/[C@@H]3CC[C@@H](O)[C@H](OC)C3)[C@H](C)[C@@H](O)CC1=O)[C@H](C)C[C@@H]2OC [tacrolimus, Tacrolimus]
- parent drug remaining unchanged [1]: less than 1%
